Measured values from ChEMBL document CHEMBL1133861, “A novel class of highly potent, selective, and non-peptidic inhibitor of Ras farnesyltransferase (FTase)” (Bioorg Med Chem Lett, 2001).

Legend:
[1] = molecular target: T1, Protein farnesyltransferase (Homo sapiens, UniProt P49354+P49356); experiment: Inhibition of farnesyltransferase activity against H-Ras; format: protein-complex assay
In short: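 FTase (16.6 nM) incubated 30 min at 37 °C with H-Ras substrate, [3H]farnesyl pyrophosphate and serially diluted compound. Buffer: 50 mM HEPES pH 7.4, KCl, MgCl2, ZnCl2, 0.5% N-octylglucoside, 10 mM DTT. Reactions quenched with 10% HCl in ethanol. Farnesylated Ras captured on glass-fiber filters and scintillation counted. IC50 is the concentration halving [3H]FPP incorporation; mean of three experiments.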

[2] = tested on: EJ; experiment: Percent inhibition of tumor growth relative to control tumors in tumor xenograft nude mice (with p<0.001 compared to control) against EJ at a dose of 60 mg/kg, bid on day 15;Regression.; format: functional, organism-based; parameters: dose 60 mg/kg; conditions: Homo sapiens
In short: (§1)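 Female athymic BALB/c nu/nu mice, 5–7 weeks old, acclimated ≥1 week, inoculated s.c. intrascapularly with 10^7 tumor cells. Tumour volume measured in three dimensions every three days as 1/6·π·L·W·H. At ~100 mm3 mice randomised, 8 per group (Day 0). Dosing by gastric gavage twice daily from Day 1 for 21 days; vehicle 0.9% saline. Ulcerated tumours excluded; Student's t-test.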

[3] = tested on: EJ; experiment: Percent inhibition of tumor growth relative to control tumors in tumor xenograft nude mice (with p<0.001 compared to control) against EJ at a dose of 40 mg/kg, bid on day 15;Regression.; format: functional, organism-based; parameters: dose 40 mg/kg; conditions: Homo sapiens; in short: as §1
[4] = molecular target: Geranylgeranyl transferase type I (Homo sapiens, UniProt P49354+P53609); experiment: Inhibition of Geranylgeranyl transferase type I; format: protein-complex assay
[5] = molecular target: T1, Protein farnesyltransferase; experiment: Inhibition of farnesyltransferase activity against K-Ras; format: protein-complex assay
In short: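 K-Ras used as acceptor substrate with FTase (16.6 nM) and [3H]FPP plus serially diluted inhibitor, 30 min at 37 °C, in HEPES pH 7.4 buffer with Mg2+, Zn2+, KCl, octylglucoside and DTT. Stopped with acidic ethanol, then filter binding and scintillation counting of labeled K-Ras. IC50 is 50% reduction of [3H]FPP transfer; mean of three determinations.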

[6] = tested on: HT-29; experiment: Inhibition of anchorage independent growth of human tumor cell line HT-29 K-ras-transformed in soft agar; format: functional
In short: (§2)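 Cells adapted 2–3 days in DMEM + 10% FBS after thawing. Bottom layer 0.5% agar with DMEM/FBS and compound; top layer 0.33% agar with compound, cells at 2–5×10^3 cells/mL. Colonies counted by microscope after two weeks in humidified CO2 incubator. GI50 from plot of % colony growth versus log10 concentration for each cell line.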

[7] = tested on: HCT-116; experiment: Percent inhibition of tumor growth relative to control tumors in tumor xenograft nude mice against HCT116 at a dose of 60 mg/kg, bid on day 21;p<0.001; format: functional, Homo sapiens; conditions: Mus musculus, HCT-116, 504 h; in short: as §1
[8] = tested on: HCT-116; experiment: Percent inhibition of tumor growth relative to control tumors in tumor xenograft nude mice against HCT116 at a dose of 40 mg/kg, bid on day 21;p<0.001.; format: functional, Homo sapiens; conditions: Mus musculus, HCT-116, 504 h; in short: as §1
[9] = tested on: A549; experiment: Inhibition of anchorage independent growth of human tumor cell line A549 K-ras-transformed in soft agar; format: functional; in short: as §2
[10] = tested on: HCT-116; experiment: Inhibition of anchorage independent growth of human tumor cell line HCT116 K-ras-transformed in soft agar; format: functional; in short: as §2
[11] = tested on: EJ; experiment: Percent inhibition of tumor growth relative to control tumors in tumor xenograft nude mice against EJ at a dose of 20 mg/kg, bid on day 15;p<0.001; format: functional, Homo sapiens; conditions: Mus musculus, 360 h; in short: as §1
[12] = tested on: T-24; experiment: Inhibition of anchorage independent growth of human tumor cell line T24 H-ras-transformed in soft agar; format: functional; in short: as §2
[13] = tested on: EJ; experiment: Inhibition of anchorage independent growth of human tumor cell line EJ H-ras-transformed in soft agar; format: functional; in short: as §2

Row | SMILES | IC50 [1] [nM] | IC50 [4] [nM] | IC50 [5] [nM] | other results
1 | CCOC(=O)c1cn(Cc2c[nH]cn2)cc1-c1cccc2ccccc12 | 500 | – | – | –
2 | CN1CCN(C(=O)c2cn(Cc3cncn3Cc3ccc4c(c3)OCO4)cc2-c2cccc3ccccc23)CC1 [listing 1 of 3 here] | – | – | – | inhibition [2]: Regression; inhibition [3]: Regression
3 | O=C(c1cn(Cc2cncn2Cc2ccc3c(c2)OCO3)cc1-c1cccc2ccccc12)N1CCOCC1 | 0.9 | 12000 | – | –
4 | O=C(c1cn(Cc2c[nH]cn2)cc1-c1cccc2ccccc12)N1CCOCC1 | – | – | 1830 | –
5 | O=C(c1cn(Cc2cnc[nH]2)cc1-c1ccccc1)N1CCOCC1 | 2000 | – | – | –
6 | CN1CCN(C(=O)c2cn(Cc3cncn3Cc3ccc4c(c3)OCO4)cc2-c2cccc3ccccc23)CC1 [listing 2 of 3 here] | – | – | – | GI50 [6]: 4.5 nM; inhibition in vivo at 60 mg/kg [7]: 55%; inhibition in vivo at 40 mg/kg [8]: 43%; GI50 [9]: 1.2 nM; GI50 [10]: 17.6 nM; inhibition in vivo at 20 mg/kg [11]: 78%; GI50 [12]: 0.45 nM; GI50 [13]: 0.56 nM
7 | Cn1cncc1Cn1cc(C(=O)N2CCOCC2)c(-c2cccc3ccccc23)c1 | 3 | > 100000 | 100 | –
8 | CN1CCN(C(=O)c2cn(Cc3cncn3Cc3ccc4c(c3)OCO4)cc2-c2cccc3ccccc23)CC1 [listing 3 of 3 here] | 0.9 | 16000 | – | –
9 | O=C(c1cn(Cc2cncn2Cc2ccccc2)cc1-c1cccc2ccccc12)N1CCOCC1 | 1.5 | – | 2.1 | –
10 | COCCN(C)C(=O)c1cn(Cc2cncn2Cc2ccc3c(c2)OCO3)cc1-c1cccc2ccccc12 | – | 10000 | – | –
